According to ChEMBL document CHEMBL4364260, “Discovery of Ziresovir as a Potent, Selective, and Orally Bioavailable Respiratory Syncytial Virus Fusion Protein Inhibitor” (J Med Chem, 2019):
The source made the active and inactive calls. The calls are words filed in the database; no cut-off is given here.

Legend:
[1] = Half-life in CD-1 mouse lung at 10 mg/kg/day, po administered via gavage and measured up to 24 hrs by LC/MS/MS analysis; assay type: ADME, organism-based
[2] = tested on: Human parainfluenza virus 2; assay: Antiviral activity against Human parainfluenza virus 2 infected in human Hep2 cells assessed as reduction in virus induced cytopathic effect after 5 days by CCK-8 assay; assay type: functional, organism-based; conditions: Human orthorubulavirus 2
[3] = Oral bioavailability in CD-1 mouse at 50 mg/kg; assay type: ADME, organism-based; conditions: in vivo
In short: (§1)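 Single-dose PK in CD-1 mice: 5 mg/kg iv, 50 mg/kg po. Dosed as a solution in 5% DMSO, 40% PEG400, 55% of 0.9% NaCl. Plasma CL, Vss, iv T1/2, AUC and F were derived.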

[4] = Half-life in Wistar-Han rat at 2 mg/kg, iv administered as single dose and measured up to 24 hrs by LC/MS/MS analysis; assay type: ADME, organism-based; conditions: in vivo
In short: (§2)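 Male Wistar-Han rats, single dose, 2 mg/kg iv and 10 mg/kg po, run by standard procedures.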

[5] = Clearance in Beagle dog at 1 mg/kg, iv or 10 mg/kg, po; assay type: ADME, organism-based, Canis lupus familiaris; conditions: in vivo
In short: (§3)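 Beagle dog single-dose PK at 1 mg/kg iv and 10 mg/kg po, dosed as a solution in 12.5% captisol in water. Plasma clearance, Vss, iv T1/2, AUC and F were reported.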

[6] = Tmax in CD-1 mouse lung at 10 mg/kg/day, po administered via gavage and measured up to 24 hrs by LC/MS/MS analysis; assay type: ADME, organism-based
Enterovirus = assay: Antiviral activity against Rhinovirus infected in human Hep2 cells assessed as reduction in virus induced cytopathic effect after 5 days by CCK-8 assay; assay type: functional, organism-based
[7] = AUC (0 to 24 hrs) in Sprague-Dawley rat at 10 mg/kg, po; assay type: ADME, organism-based; design: dose 10 mg/kg, time < 24 hr, route oral; conditions: in vivo
[8] = Half-life in Sprague-Dawley rat at 2 mg/kg, iv; assay type: ADME, organism-based; conditions: in vivo
In short: (§4)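 Rat single-dose PK: 2 mg/kg iv and 10 mg/kg po. Compound was given as a solution in 5% DMSO/40% PEG400/55% of 0.9% saline. Plasma CL, Vss, iv half-life, AUC and oral bioavailability were reported.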

[9] = Oral bioavailability in Wistar-Han rat at 10 mg/kg administered as single dose via gavage and measured up to 24 hrs by LC/MS/MS analysis; assay type: ADME, organism-based; conditions: in vivo; in short: as §2
[10] = Tmax in CD-1 mouse plasma at 10 mg/kg/day, po administered via gavage and measured up to 24 hrs by LC/MS/MS analysis; assay type: ADME, organism-based
Human respirovirus 1 = assay: Antiviral activity against Human parainfluenza virus 1 infected in human Hep2 cells assessed as reduction in virus induced cytopathic effect after 5 days by CCK-8 assay; assay type: functional, organism-based
[11] = AUC (0 to 24 hrs) in CD-1 mouse lung at 10 mg/kg/day, po administered via gavage and measured up to 24 hrs by LC/MS/MS analysis; assay type: ADME, organism-based; design: dose 10 mg/kg/day, time < 24 hr, route oral
[12] = Cytotoxicity against human Hep2 cells assessed as reduction in cell viability after 5 days by CCK-8 assay; assay type: cell-based; conditions: HEp-2 cells
In short: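 Uninfected HEp-2 cells (6000/well) were incubated 5 days with serially diluted compound. Viability was read by CCK-8, and CC50 is the concentration toxic to 50% of cells.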

[13] = Clearance in Sprague-Dawley rat at 2 mg/kg, iv or 10 mg/kg, po; assay type: ADME, organism-based; conditions: in vivo; in short: as §4
[14] = Oral bioavailability in Sprague-Dawley rat at 10 mg/kg; assay type: ADME, organism-based; conditions: in vivo; in short: as §4
Human respirovirus 3 = assay: Antiviral activity against Human parainfluenza virus 3 infected in human Hep2 cells assessed as reduction in virus induced cytopathic effect after 5 days by CCK-8 assay; assay type: functional, organism-based
[15] = Plasma clearance in Wistar-Han rat at 2 mg/kg, iv or 10 mg/kg, po administered as single dose via gavage and measured up to 24 hrs by LC/MS/MS analysis; assay type: ADME, organism-based; in short: as §2
[16] = AUC (0 to 24 hrs) in CD-1 mouse at 50 mg/kg, po; assay type: ADME, organism-based; design: dose 50 mg/kg, time < 24 hr, route oral; conditions: in vivo
In short: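 Single-dose PK in mouse at 5 mg/kg iv or 50 mg/kg po, as a solution in 5% DMSO, 40% PEG400 and 55% 0.9% sodium chloride. Plasma AUC was taken from the oral arm, with CL, Vss, iv T1/2 and F also derived.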

[17] = Clearance in cynomolgus monkey at 2 mg/kg, iv or 10 mg/kg, po; assay type: ADME, organism-based, Macaca fascicularis; conditions: in vivo
In short: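 Cynomolgus monkeys got single doses of 2 mg/kg iv and 10 mg/kg po as a solution in 12.5% captisol in water. Plasma CL, Vss, iv T1/2, AUC and oral F were derived.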

[18] = Volume of distribution at steady state in Beagle dog at 1 mg/kg, iv or 10 mg/kg, po; assay type: ADME, organism-based, Canis lupus familiaris; conditions: in vivo, read-out: Vdss; in short: as §3
Human orthopneumovirus = assay: Antiviral activity against Human respiratory syncytial virus B18537 infected in human Hep2 cells assessed as reduction in virus induced cytopathic effect in presence of 10% FBS after 5 days by CCK-8 assay; assay type: functional, organism-based; conditions: subgroup B / strain 18537, HEp-2, 120 h
In short: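 HEp-2 cells seeded at 6000/well and infected the next day at MOI 0.02, a dose that gives about 90% CPE by day 5. Serial compound dilutions were present throughout, in standard medium with 10% FBS. Viability was read by CCK-8 at day 5, and EC50 is the concentration that cuts CPE by 50%.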

[19] = Cmax in CD-1 mouse lung at 10 mg/kg/day, po administered via gavage and measured up to 24 hrs by LC/MS/MS analysis; assay type: ADME, organism-based; design: dose 10 mg/kg/day, route oral
[20] = Antiviral activity against Human respiratory syncytial virus A strain Long infected in human Hep2 cells assessed as reduction in virus induced cytopathic effect in presence of 40% FBS after 5 days by CCK-8 assay; assay type: functional, cell-based; conditions: HEp-2, 120 h
In short: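 RSV Long CPE assay with 40% FBS in place of the standard 10%. HEp-2 cells at 6000/well were infected next day at MOI 0.02 and kept 5 days with serially diluted compound. CCK-8 viability gave the 50% effective concentration.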

[21] = tested on: Fusion glycoprotein F0 (Human respiratory syncytial virus A (strain A2)), P03420 [D486N]; assay: Inhibition of Human respiratory syncytial virus Fusion protein D486N mutant expressed in Hep2 cells as reduction in virus induced cytopathic effect by CCK-8 assay; assay type: cell-based
In short: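 HEp-2 cells were seeded at 6000/well and infected with plaque-purified RSV carrying the F-protein mutation (D486N or D489A) at MOI 0.04, with serially diluted compound. Viability was read by CCK-8 absorbance at 450 nm/650 nm, and EC50/EC90 were derived from protection against virus-induced cytopathic effect.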

[22] = Volume of distribution at steady state in CD-1 mouse at 5 mg/kg, iv or 50 mg/kg, po; assay type: ADME, organism-based; conditions: in vivo, read-out: Vdss; in short: as §1
[23] = AUC (0 to 24 hrs) in CD-1 mouse plasma at 10 mg/kg/day, po administered via gavage and measured up to 24 hrs by LC/MS/MS analysis; assay type: ADME, organism-based; design: dose 10 mg/kg/day, time < 24 hr, route oral

**Q.** What does the source list for `Cc1ccc2nc(N3CCS(=O)(=O)c4ccccc4C3)nc(NCC3(N)COC3)c2c1` [ZIRESOVIR]?
**A.** half-life [1]: 3.31 h; Activity [2]: inactive; bioavailability [3]: 66%; half-life [4]: 1.2 h; clearance [5]: 36 mL/min/kg; Tmax [6]: 1 h; Activity (Enterovirus): inactive; AUC(0-t) at 24 h [7]: 906 ng·h/mL; half-life [8]: 1.2 h; bioavailability [9]: 32%; Tmax [10]: 0.25 h; Activity (Human respirovirus 1): inactive; AUC at 24 h [11]: 72400 ng·h/mL; CC50 at 120 h [12]: > 100000 nM; clearance [13]: 58 mL/min/kg; bioavailability [14]: 32%; Activity (Human respirovirus 3): inactive; clearance [15]: 58 mL/min/kg; AUC(0-t) at 24 h [16]: 1970 ng·h/mL; clearance [17]: 26 mL/min/kg; Vd [18]: 6.7 L/kg; EC50 (Human orthopneumovirus): 2 nM; EC90 (Human orthopneumovirus): 3 nM; Cmax [19]: 22700 ng/mL; EC50 [20]: 3 nM; EC90 [20]: 8 nM; EC90 [21]: > 10000 nM; Vd [22]: 6.3 L/kg; AUC at 24 h [23]: 8380 ng·h/mL
